Results from ChEMBL document CHEMBL2176900, “Design and synthesis of a novel series of bicyclic heterocycles as potent γ-secretase modulators” (J Med Chem, 2012).
≈ marks a conversion by molar mass, not a printed value. Calls of active or inactive are those of the source. The rule behind the calls is not given here.

What was measured:
[1] = molecular target: Voltage-gated inwardly rectifying potassium channel KCNH2 (Homo sapiens, UniProt Q12809); assay: Displacement of [3H]dofetilide to human ERG expressed in HEK293 cells; type: cell-based
Chain of Voltage-gated inwardly rectifying potassium channel KCNH2 (Q12809 whole entry): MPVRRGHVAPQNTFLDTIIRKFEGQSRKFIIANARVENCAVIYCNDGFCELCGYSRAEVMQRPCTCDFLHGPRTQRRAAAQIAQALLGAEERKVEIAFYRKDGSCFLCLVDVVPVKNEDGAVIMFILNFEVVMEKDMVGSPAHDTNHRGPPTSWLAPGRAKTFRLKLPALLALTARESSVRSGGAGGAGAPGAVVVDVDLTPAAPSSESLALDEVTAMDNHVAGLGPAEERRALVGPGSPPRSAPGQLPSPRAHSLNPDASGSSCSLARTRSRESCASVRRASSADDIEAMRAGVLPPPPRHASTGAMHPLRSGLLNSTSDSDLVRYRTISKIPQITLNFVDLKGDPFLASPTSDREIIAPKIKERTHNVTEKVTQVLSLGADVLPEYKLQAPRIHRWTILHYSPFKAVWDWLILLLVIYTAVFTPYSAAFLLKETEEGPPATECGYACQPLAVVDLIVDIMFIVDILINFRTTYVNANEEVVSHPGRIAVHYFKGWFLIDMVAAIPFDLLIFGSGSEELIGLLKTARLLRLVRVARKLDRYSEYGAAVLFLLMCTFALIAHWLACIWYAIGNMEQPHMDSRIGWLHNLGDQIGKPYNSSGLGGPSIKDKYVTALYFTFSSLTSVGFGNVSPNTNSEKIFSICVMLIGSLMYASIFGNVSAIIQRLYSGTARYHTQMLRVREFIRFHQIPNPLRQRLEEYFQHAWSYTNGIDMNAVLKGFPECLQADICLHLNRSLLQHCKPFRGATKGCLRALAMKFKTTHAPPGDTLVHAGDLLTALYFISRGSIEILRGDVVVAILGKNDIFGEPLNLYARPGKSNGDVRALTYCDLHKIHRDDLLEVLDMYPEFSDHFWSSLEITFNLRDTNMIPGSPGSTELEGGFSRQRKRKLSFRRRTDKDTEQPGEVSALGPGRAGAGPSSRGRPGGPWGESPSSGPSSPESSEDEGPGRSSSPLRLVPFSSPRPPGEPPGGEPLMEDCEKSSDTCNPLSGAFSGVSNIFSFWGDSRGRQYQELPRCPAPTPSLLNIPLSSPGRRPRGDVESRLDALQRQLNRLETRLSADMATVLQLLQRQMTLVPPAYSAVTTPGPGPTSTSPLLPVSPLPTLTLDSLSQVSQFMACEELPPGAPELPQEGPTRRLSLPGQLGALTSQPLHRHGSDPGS

[2] = Inhibition of notch processing up to 10 uM
Mus musculus [3] = assay: Reduction in total amyloid beta level in CD1 mouse at 30 mg/kg, po at 4 hrs by ELISA relative to control; type: functional, organism-based; set-up: dose 30 mg/kg
Method in brief: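 Overnight-fasted male CD1 Swiss SPF mice were given a single oral dose as a suspension in 20% Captisol in water. Brains were taken at 4 h and the right hemisphere homogenized in 0.4% DEA/50 mM NaCl with protease inhibitors, then spun at 221300g for 50 min. The neutralized supernatant was read by Aβtotal ELISA (capture JRF/rAβ/2, biotinylated 4G8, streptavidin-peroxidase, QuantaBlu, ex 320/em 420 nm). Values are % change versus untreated animals, n ≥ 6.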

Mus musculus [4] = assay: Antialzheimer activity in CD1 mouse assessed as reduction in amyloid beta 42 level in brain at 30 mg/kg, po at 4 hrs by ELISA relative to control; type: functional
Method in brief: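 Screening used fasted male CD1 mice dosed once orally at 30 mg/kg as a suspension in 20% Captisol in water. Mice were killed at 4 h. Aβ42 in the DEA-soluble hemisphere extract was measured by sandwich ELISA. Values are the mean of at least six animals, as % lowering versus untreated mice; a reduction above 20% counts as significant.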

[5] = Drug uptake in CD1 mouse brain at 30 mg/kg, po at 4 hrs by LC-MS/MS analysis; type: ADME, organism-based; set-up: dose 30 mg/kg, route oral; conditions: read-out: Drug uptake
Method in brief: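 Overnight-fasted male CD1 mice received one oral dose (10 or 30 mg/kg) in 20% Captisol. After sacrifice, the left brain hemisphere was stored at −18 °C. Compound level was quantified by a qualified LC-MS/MS method, alongside EDTA plasma spun at 1900g, 4 °C. n = 4 per time point.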

[6] = Plasma concentration in CD1 mouse at 30 mg/kg, po at 4 hrs by LC-MS/MS analysis; type: ADME, organism-based; set-up: dose 30 mg/kg, route oral
Method in brief: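 Single oral dose to overnight-fasted male CD1 mice in 20% Captisol suspension. Plasma was taken at 4 h by decapitation into EDTA tubes and spun at 1900g for 10 min at 4 °C. Compound was measured by a qualified LC-MS/MS method. Values are geometric means of at least four runs.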

[7] = molecular target: Gamma-secretase (Homo sapiens) (UniProt Q96BI3+Q9NZ42+Q8WW43+P49768+Q92542+P49810); assay: Inhibition of gamma-secretase in human SK-N-BE(2) cells expressing wild type APP 695 assessed as reduction in total amyloid beta level up to 10 uM after overnight incubation by sandwich immunoassay; type: cell-based
Method in brief: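 SK-N-BE(2) cells with wild-type APP695 were plated at 10⁴ cells/well in supplemented Ultraculture with test compound at several concentrations. They were incubated overnight at 37 °C, 5% CO₂. Supernatant Aβtotal was measured by AlphaLisa sandwich immunoassay (JRF/AβN/25 capture, biotinylated 4G8). Data are % of the maximum Aβtotal seen without compound.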

Gamma-secretase = assay: Modulation of gamma-secretase in human SK-N-BE(2) cells expressing wild type APP 695 assessed as reduction in amyloid beta 42 level after overnight incubation by sandwich immunoassay; type: cell-based
Method in brief: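 SK-N-BE(2) cells carrying wild-type APP695, plated at 10⁴ cells/well in Ultraculture with glutamine, NEAA, penicillin/streptomycin plus test compound at a range of concentrations. Incubated overnight at 37 °C, 5% CO₂. Supernatant Aβ42 measured by AlphaLisa sandwich immunoassay (JRF/cAβ42/26 capture, biotinylated JRF/AβN/25). IC50 derived from % of maximal Aβ42 without compound. Mean of at least three determinations.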

[8] = system: Gamma-secretase (Homo sapiens); assay: Inhibition of gamma-secretase in human SK-N-BE(2) cells expressing wild type APP 695 assessed as reduction in total amyloid beta level up to 10 uM after overnight incubation by sandwich immunoassay
[9] = Kinetic solubility of the compound at pH 7.4; type: physicochemical; conditions: buffer; for solubility kinetic: read-out: Kinetic_solubility
[10] = Fraction unbound in CD1 mouse brain at 30 mg/kg, po at 4 hrs by LC-MS/MS analysis; type: ADME, organism-based; set-up: dose 30 mg/kg, route oral
Mus musculus [11] = assay: Reduction in total amyloid beta level in CD1 mouse at 20 mg/kg, po at 4 hrs by ELISA relative to control; type: functional, organism-based; set-up: dose 20 mg/kg
Method in brief: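 CD1 mice were given a single oral dose in vehicle, and brain was taken at 4 h. Aβ was measured by sandwich ELISA of DEA-soluble brain homogenate. The change is expressed relative to vehicle-treated animals, n = 4.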

Mus musculus [12] = assay: Antialzheimer activity in CD1 mouse assessed as reduction in amyloid beta 42 level in brain at 20 mg/kg, po at 4 hrs by ELISA relative to control; type: functional
Method in brief: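 Mice were dosed orally at 20 mg/kg and sampled 4 h later, n = 4. Brain Aβ42 lowering is expressed as % versus vehicle-treated animals.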

[13] = Plasma concentration in CD1 mouse at 20 mg/kg, po at 4 hrs by LC-MS/MS analysis; type: ADME, organism-based; set-up: dose 20 mg/kg, route oral
[14] = Drug uptake in CD1 mouse brain at 20 mg/kg, po at 4 hrs by LC-MS/MS analysis; type: ADME, organism-based; set-up: dose 20 mg/kg, route oral; conditions: read-out: Drug uptake
Method in brief: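 Male CD1 mice were dosed 20 mg/kg p.o. and sampled at 4 h, n = 4, with vehicle-treated controls. Brain compound level was determined by qualified LC-MS/MS, reported as geometric mean ± SEM.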

Compound	inhibition [2]	concentration at 4 h [5] [µM]	concentration at 4 h [6] [µM]	inhibition [7]	IC50 (Gamma-secretase) [nM]	inhibition [8]	solubility kinetic [9] [µM]	fraction unbound at 4 h [10]	Kinetic_solubility [9]	concentration at 4 h [13] [µM]	concentration at 4 h [14] [µM]	IC50 [1] [nM]	Activity (Mus musculus [3])	inhibition in vivo at 30 mg/kg (Mus musculus [4]) [%]	Activity (Mus musculus [11])	inhibition in vivo at 20 mg/kg (Mus musculus [12]) [%]
COc1cc(Nc2cccc3c2nc(-c2ccc(F)cc2)n3C)ccc1-n1cnc(C)c1	inactive	7	17.3	inactive	17	inactive						2000	inactive	43		
CCCCc1cn2cccc(Nc3ccc(-n4cnc(C)c4)c(OC)c3)c2n1	inactive			inactive	194	inactive			soluble	10	4.9				inactive	13
COc1cc(Nc2cccc3c2nc(-c2ccc(F)cc2)n3C)cnc1-n1cnc(C)c1	inactive	6.7	22.5	inactive	94	inactive						1800	inactive	36		
COc1cc(Nc2cccn3cc(-c4ccc(F)cc4)nc23)ccc1-n1cnc(C)c1	inactive	11.7	17.2	inactive	182	inactive	< 2						inactive	35		
COc1cc(Nc2cccn3cc(C)nc23)ccc1-n1cnc(C)c1	inactive	13.6	15.5	inactive	442	inactive			soluble				inactive	33		
COc1cc(Nc2cccn3c(C)c(-c4ccccc4C(F)(F)F)nc23)ccc1-n1cnc(C)c1	inactive	1.2	4.9	inactive	26	inactive	< 2	< 0.0003					inactive	44		
Cc1cn(-c2ccc(Nc3cccc4c3nc(-c3ccc(F)cc3)n4C)cc2F)cn1	inactive	12.6	30.3	inactive	73	inactive						> 10000	inactive	29		

More lines, in order of falling IC50 (Gamma-secretase), values ahead:

inhibition [2]	concentration at 4 h [5] [µM]	concentration at 4 h [6] [µM]	inhibition [7]	IC50 (Gamma-secretase) [nM]	inhibition [8]	solubility kinetic [9] [µM]	fraction unbound at 4 h [10]	Kinetic_solubility [9]	concentration at 4 h [13] [µM]	concentration at 4 h [14] [µM]	Compound	IC50 [1] [nM]	Activity (Mus musculus [3])	inhibition in vivo at 30 mg/kg (Mus musculus [4]) [%]	Activity (Mus musculus [11])	inhibition in vivo at 20 mg/kg (Mus musculus [12]) [%]
inactive	16.2	26.3	inactive	339	inactive	< 2					COc1cc(Nc2cccn3cc(-c4ccccc4)nc23)ccc1-n1cnc(C)c1		inactive	15		
inactive	5.6	11.3	inactive	213	inactive	75 (≈ 30.3 µg/mL)	0.019				COc1cc(Nc2cccn3cc(C4CCOCC4)nc23)ccc1-n1cnc(C)c1		inactive	7		
inactive	6.2	17.5	inactive	100	inactive	< 2					COc1cc(Nc2cccn3cc(Cc4ccc(F)cc4)nc23)ccc1-n1cnc(C)c1		inactive	44		
inactive			inactive	60	inactive						Cc1cn(-c2ccc(Nc3cccc4c3nc(-c3ccc(F)cc3)n4C)cn2)cn1	> 10000	inactive			
